Measurements as given in ChEMBL document CHEMBL1781992, “A novel monocarbonyl analogue of curcumin, (1E,4E)-1,5-bis(2,3-dimethoxyphenyl)penta-1,4-dien-3-one, induced cancer cell H460 apoptosis via activation of endoplasmic reticulum stress signaling pathway” (J Med Chem, 2011).
Activity calls are given as the source filed them. No cut-off for these calls is given here.

Assays:
NCI-H460 [1] = test: Induction of CHOP mRNA expression in human NCI-H460 cells after 12 hrs by real time quantitative PCR analysis; format: functional, cell-based
Summary of the method: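 H460 cells exposed to a concentration range for 6 or 12 h. CHOP mRNA measured by RT-PCR/qPCR and normalized to β-actin.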

[2] = target: Transcription factor Jun (Homo sapiens) (UniProt P05412); test: Induction of c-Jun phosphorylation in human NCI-H460 cells at 20 uM after 12 hrs by Western blot analysis; format: cell-based
Summary of the method: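 H460 cells cultured in RPMI 1640 with 5% heat-inactivated FBS at 37 C, 10% CO2; exposed to 20 μM for a time course. Lysed at 0 C in Tris-HCl pH 7.4 buffer with NP40, SDS, and protease/phosphatase inhibitors. Phospho-c-Jun detected by Western blot with chemiluminescence, actin as loading control; band density quantified.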

NCI-H460 [3] = test: Induction of apoptosis in human NCI-H460 cells assessed as late apoptotic cells at 5 uM after 6 hrs by annexinV-propidium iodide staining based flow cytometric analysis relative to control; format: functional
Summary of the method: (§1)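 H460 cells plated for 6 h, then treated with 5, 10 or 20 μM. Cells washed, trypsin-EDTA detached and resuspended in PBS, then stained with annexin V and propidium iodide plus RNase and 0.1% Triton X-100 for 30 min at 37 °C before flow cytometry. Figure legend gives 6 h incubation.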

NCI-H460 [4] = test: Induction of CHOP expression in human NCI-H460 cells at 15 to 20 uM after 24 hrs by Western blot analysis; format: functional, cell-based
Summary of the method: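 H460 cells treated for 24 h at the indicated concentrations; whole-cell lysates probed for CHOP by Western blot, with actin as loading control.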

Mus musculus [5] = test: Toxicity in ICR mouse assessed as organ weight change at 400 to 800 mg/kg; format: organism-based; design: dose 400-800 mg/kg; conditions: in vivo
NCI-H460 [6] = test: Induction of CHOP protein expression in human NCI-H460 cells after 6 to 24 hrs by Western blot analysis; format: functional, cell-based
Summary of the method: (§2)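 H460 cells treated for 6–24 h, or across a range of concentrations. CHOP protein measured by Western blot, densitometry expressed as percent of control; Student's t test.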

NCI-H460 [7] = test: Increase in p53 expression in human NCI-H460 cells after 1 to 12 hrs by Western blot analysis; format: functional, cell-based
Summary of the method: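 H460 cells exposed to 20 μM for varying times, or to a range of concentrations for 12 h. Lysates made in Tris-HCl pH 7.4/NaCl/NP40/SDS buffer with protease and phosphatase inhibitors, then probed for p53 by Western blot with chemiluminescent detection; bands quantified by densitometry.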

NCI-H460 [8] = test: Induction of apoptosis in human NCI-H460 cells assessed as morphological changes at 5 to 20 uM after 24 hrs by light microscopic analysis; format: functional, cell-based
Summary of the method: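 H460 cells treated at 5, 10 or 20 μM for 24 h; morphology imaged by light microscope at 20× magnification.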

Mus musculus [9] = test: Toxicity in ICR mouse assessed as mortality at 400 to 800 mg/kg; format: organism-based; design: dose 400-800 mg/kg; conditions: in vivo
NCI-H460 [10] = test: Induction of GRP78 protein expression in human NCI-H460 cells at 5 to 20 uM after 3 hrs by Western blot analysis; format: functional, cell-based
Summary of the method: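 H460 cells treated for 3 h; GRP78 protein detected by Western blot with actin as loading control.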

NCI-H460 [11] = test: Induction of XBP-1 mRNA expression in human NCI-H460 cells after 3 hrs by real time quantitative PCR analysis
NCI-H460 [12] = test: Induction of apoptosis in human NCI-H460 cells assessed as activation of caspase 3 activity at 20 uM after 24 hrs by Western blot analysis; format: functional, cell-based
NCI-H460 [13] = test: Induction of ATF-4 mRNA expression in human NCI-H460 cells after 3 hrs by real time quantitative PCR analysis
NCI-H460 [14] = test: Induction of XBP-1 protein expression level in human NCI-H460 cells after 6 hrs by Western blot analysis; format: functional, cell-based
Summary of the method: (§3)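 H460 cells exposed to 20 μM for varying times, or to a range of concentrations for 6 h. ATF-4 and XBP-1 protein measured by Western blot with actin as loading control.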

NCI-H460 [15] = test: Antitumor activity against human NCI-H460 cells xenografted in nude Balb/cA mouse assessed as decrease in tumor volume at 10 mg/kg, ip qd for 20 days measured on day 22 relative to control; format: functional; design: scale not given: the % may be the effect or the level left; conditions: route intraperitoneal
Summary of the method: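 BALB/cA nu/nu female athymic mice bearing sc right-flank xenografts (3 × 10^6 H460 cells in PBS); once-daily ip dosing began on day 10, when tumors reached 100–300 mm3. Water-soluble liposome preparation in PBS at 10 or 50 mg/kg; controls received liposome vehicle in PBS. Volume = lw²/2; T/C read on day 22. Seven mice per group, mean ± SD; Student's t test.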

NCI-H460 [16] = test: Induction of apoptosis in human NCI-H460 cells after 6 hrs by Flow cytometric analysis; format: functional, cell-based; summary of the method: as §1
NCI-H460 [17] = test: Induction of apoptosis in human NCI-H460 cells assessed as non-viable necrotic cells at 10 uM after 6 hrs by annexinV-propidium iodide staining based flow cytometric analysis relative to control; format: functional; summary of the method: as §1
NCI-H460 [18] = test: Induction of CHOP protein expression in human NCI-H460 cells at 20 uM after 6 to 24 hrs by Western blot analysis; format: functional, cell-based; summary of the method: as §2
NCI-H460 [19] = test: Induction of apoptosis in human NCI-H460 cells at 5 to 30 uM after 24 hrs by flow cytometric analysis; format: functional, cell-based
NCI-H460 [20] = test: Induction of apoptosis in human NCI-H460 cells assessed as non-viable necrotic cells at 5 uM after 6 hrs by annexinV-propidium iodide staining based flow cytometric analysis relative to control; format: functional; summary of the method: as §1
NCI-H460 [21] = test: Induction of apoptosis in human NCI-H460 cells assessed as late apoptotic cells at 20 uM after 6 hrs by annexinV-propidium iodide staining based flow cytometric analysis relative to control; format: functional; summary of the method: as §1
NCI-H460 [22] = test: Decrease in CHOP protein expression in human NCI-H460 cells transfected with lentivirus carrying CHOP siRNA at 10 uM after 6 hrs by Western blot analysis
NCI-H460 [23] = test: Induction of apoptosis in human NCI-H460 cells assessed as viable cells at 10 uM after 6 hrs by annexinV-propidium iodide staining based flow cytometric analysis relative to control; format: functional; conditions: NCI-H460, 6 h, read-out: Activity; summary of the method: as §1
NCI-H460 [24] = test: Induction of ATF-4 protein expression level in human NCI-H460 cells after 6 hrs by Western blot analysis; format: functional, cell-based; summary of the method: as §3
NCI-H460 [25] = test: Induction of apoptosis in human NCI-H460 cells assessed as activation of caspase 9 activation at 20 uM after 24 hrs by Western blot analysis; format: functional, cell-based
NCI-H460 [26] = test: Induction of apoptosis in human NCI-H460 cells assessed as viable cells at 5 uM after 6 hrs by annexinV-propidium iodide staining based flow cytometric analysis relative to control; format: functional; conditions: NCI-H460, 6 h, read-out: Activity; summary of the method: as §1
NCI-H460 [27] = test: Induction of CHOP protein expression in human NCI-H460 cells at 20 uM after 12 hrs by Western blot analysis; format: functional, cell-based; summary of the method: as §2

Transcription factor Jun (Homo sapiens), sequence (P05412 whole entry): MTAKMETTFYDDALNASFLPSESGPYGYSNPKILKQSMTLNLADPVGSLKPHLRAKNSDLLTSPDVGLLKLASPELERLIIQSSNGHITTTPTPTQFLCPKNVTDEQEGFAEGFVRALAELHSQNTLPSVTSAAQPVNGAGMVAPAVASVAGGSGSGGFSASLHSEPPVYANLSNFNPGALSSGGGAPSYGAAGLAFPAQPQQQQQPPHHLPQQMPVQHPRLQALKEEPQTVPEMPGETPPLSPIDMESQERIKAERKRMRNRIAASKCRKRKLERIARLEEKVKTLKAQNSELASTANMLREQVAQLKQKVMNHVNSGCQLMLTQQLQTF

In the case of `COc1cccc(/C=C/C(=O)/C=C/c2cccc(OC)c2OC)c1OC`, the Activity (NCI-H460 [1]) is reported as “Dose-dependent effect”, the Activity [2] is reported as “Active” and the Activity (NCI-H460 [3]) is reported as 2.62%. For the same compound, the Activity (NCI-H460 [4]) was “Active”, the Activity (Mus musculus [5]) was “Non-toxic” and the Activity (NCI-H460 [6]) was “Dose-dependent effect”. The Activity (NCI-H460 [7]) was “Dose-dependent effect”, the Activity (NCI-H460 [8]) was “Active” and the Activity (Mus musculus [9]) was “Non-toxic”. The Activity (NCI-H460 [10]) was “Active”, the Activity (NCI-H460 [11]) was “Dose-dependent effect” and the Activity (NCI-H460 [12]) was “Active”. The Activity (NCI-H460 [13]) was “Dose-dependent effect”, the Activity (NCI-H460 [14]) was “Dose-dependent effect” and the Activity (NCI-H460 [15]) was 75.8%. The Activity (NCI-H460 [16]) was “Dose-dependent effect”, the Activity (NCI-H460 [17]) was 1.49% and the Activity (NCI-H460 [18]) was “Active”. The Activity (NCI-H460 [19]) was “Active”, the Activity (NCI-H460 [20]) was 0.55% and the Activity (NCI-H460 [21]) was 11.56%. The Activity (NCI-H460 [22]) was “inactive”, the viability at 10 µM (NCI-H460 [23]) was 72.5% and the Activity (NCI-H460 [24]) was “Dose-dependent effect”. For the same compound, the Activity (NCI-H460 [25]) was “Active”, the viability at 5 µM (NCI-H460 [26]) was 89.4% and the Activity (NCI-H460 [27]) was “Active”.
